Data published in ChEMBL document CHEMBL1156759, “Identification and optimization of inhibitors of Trypanosomal cysteine proteases: cruzain, rhodesain, and TbCatB” (J Med Chem, 2010).
Calls of active or inactive are those of the source. The calls are words filed in the database; no cut-off is given here.

Assays:
J774 [1] = experiment: Cytotoxicity against mouse J774 cells at 5 uM; assay type: cell-based; settings: j774, 5 µM
Procedure, shortened: (§1)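 Irradiated (1000 rad) J774 macrophages plated overnight and infected 2 h with Y strain T. cruzi trypomastigotes. After parasite removal, cultured in RPMI-1640 with compound (n = 3), medium changed every 48 h, for 27 days. Toxicity to host cells (granulation, detachment, death) scored daily by phase-contrast microscopy at 400×.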

Cruzipain [2] = target: T1, Cruzipain (Trypanosoma cruzi, UniProt P25779); experiment: Inhibition of Trypanosoma cruzi cruzain after 15 mins; settings: read-out: IC50
T1 sequence (P25779 whole entry): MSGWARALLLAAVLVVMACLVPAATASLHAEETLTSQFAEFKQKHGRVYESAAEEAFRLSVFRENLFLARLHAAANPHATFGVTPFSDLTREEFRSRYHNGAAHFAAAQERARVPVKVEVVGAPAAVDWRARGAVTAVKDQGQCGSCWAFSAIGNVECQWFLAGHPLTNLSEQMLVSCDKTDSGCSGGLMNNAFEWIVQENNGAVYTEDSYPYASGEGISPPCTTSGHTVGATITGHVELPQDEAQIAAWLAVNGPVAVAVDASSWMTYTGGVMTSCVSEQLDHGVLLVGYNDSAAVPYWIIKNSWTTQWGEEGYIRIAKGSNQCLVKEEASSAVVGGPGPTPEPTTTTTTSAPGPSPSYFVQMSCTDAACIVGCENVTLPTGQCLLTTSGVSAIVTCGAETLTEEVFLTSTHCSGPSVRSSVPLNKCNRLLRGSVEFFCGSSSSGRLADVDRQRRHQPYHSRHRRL
Procedure, shortened: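 Cruzain at 1.5 nM final in 100 mM acetate pH 5.5, 5 mM DTT, 0.01% Triton X-100; compounds as serial 2-fold dilutions pin-transferred in DMSO. 15 min room-temperature preincubation, then Z-FR-AMC 2 μM final. Kinetic fluorescence read at ex 340/em 450 nm. Percent inhibition from the first 60 s signal change versus no-enzyme and uninhibited controls (48 wells each).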

Cruzipain [3] = target: T1, Cruzipain; experiment: Inhibition of recombinant Trypanosoma cruzi cruzain after 5 mins by spectrofluorimetric analysis
Procedure, shortened: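 Recombinant cruzain at 4 nM (activated procruzain, anion-exchange purified) in 100 mM sodium acetate pH 5.5, 5 mM DTT, 0.001% Triton X-100. Preincubated 5 min at room temperature with compound in DMSO, then Z-Phe-Arg-AMC 10 μM. Fluorescence rate read at ex 355/em 460 nm; DMSO controls; IC50 by curve fitting.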

[4] = Inhibition of recombinant Trypanosoma brucei rhodesain after 5 mins by spectrofluorimetric analysis
Procedure, shortened: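 Recombinant rhodesain, 4 nM, preincubated 5 min at room temperature with compound (DMSO) in 100 mM sodium acetate pH 5.5, 5 mM DTT, 0.001% Triton X-100. Reaction started with 10 μM Z-Phe-Arg-AMC; rate of AMC fluorescence increase read at ex 355/em 460 nm. IC50 from curve fitting; DMSO-only wells as positive control.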

[5] = Inhibition of recombinant Trypanosoma brucei cathepsin B after 5 mins by spectrofluorimetric analysis
Procedure, shortened: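 Recombinant TbCatB at 258 nM in 100 mM sodium acetate pH 5.5, 5 mM DTT, 0.001% Triton X-100, preincubated with compound in DMSO for 5 min at room temperature. Z-Phe-Arg-AMC 10 μM added to start. Rate of fluorescence rise read at ex 355/em 460 nm; DMSO control wells; IC50 from curve fitting.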

Trypanosoma cruzi [6] = experiment: Antitrypanosomal activity against Trypanosoma cruzi Y trypomastigotes infected in mouse J774 cells at 1 uM after 27 days medium replaced every 48 hrs; assay type: functional, organism-based
Procedure, shortened: (§2)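 Irradiated (1000 rad) J774 macrophages plated overnight, infected 2 h with Y strain trypomastigotes, parasites removed, then cultured in RPMI-1640 with compound (n = 3); untreated infected and 10 μM K777 controls per experiment. Medium replaced every 48 h over 27 days; daily phase-contrast microscopy (400×) for free trypomastigotes and host toxicity; cultures kept 14 further days to confirm cure.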

J774 [7] = experiment: Cytotoxicity against mouse J774 cells at 10 uM; assay type: cell-based; settings: j774, 10 µM; procedure, shortened: as §1
Procathepsin L = Procathepsin L (Homo sapiens, UniProt P07711); experiment: Inhibition of human Cathepsin L
Procathepsin L, sequence (P07711 whole entry): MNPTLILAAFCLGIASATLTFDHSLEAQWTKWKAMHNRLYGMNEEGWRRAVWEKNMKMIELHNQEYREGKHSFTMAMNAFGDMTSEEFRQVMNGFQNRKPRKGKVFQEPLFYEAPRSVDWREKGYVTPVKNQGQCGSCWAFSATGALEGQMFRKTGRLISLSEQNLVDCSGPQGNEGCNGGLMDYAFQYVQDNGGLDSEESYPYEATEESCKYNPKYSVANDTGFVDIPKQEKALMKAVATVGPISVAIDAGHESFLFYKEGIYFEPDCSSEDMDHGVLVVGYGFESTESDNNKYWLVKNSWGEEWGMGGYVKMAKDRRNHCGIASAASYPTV
Procedure, shortened: (§3)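 Profiling panel run externally as 10-dose, 3-fold serial dilutions of compound. Protease activity followed as a time course of fluorescence increase from a fluorescently labeled peptide substrate. The initial linear slope (signal/min) was analysed.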

Cathepsin G = Cathepsin G (Homo sapiens, UniProt P08311); experiment: Inhibition of human Cathepsin G; procedure, shortened: as §3
Cathepsin G, sequence (P08311 whole entry): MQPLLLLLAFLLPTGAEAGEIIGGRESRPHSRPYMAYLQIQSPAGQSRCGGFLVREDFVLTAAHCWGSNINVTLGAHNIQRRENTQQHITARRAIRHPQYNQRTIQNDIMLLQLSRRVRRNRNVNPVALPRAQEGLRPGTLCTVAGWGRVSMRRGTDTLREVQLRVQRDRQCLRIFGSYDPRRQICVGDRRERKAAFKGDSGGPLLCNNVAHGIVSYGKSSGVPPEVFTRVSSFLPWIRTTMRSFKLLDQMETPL

[8] = Inhibition of human Chymotrypsin; procedure, shortened: as §3
Neutrophil elastase = Neutrophil elastase (Homo sapiens, UniProt P08246); experiment: Inhibition of human Elastase; procedure, shortened: as §3
Neutrophil elastase, sequence (P08246 whole entry): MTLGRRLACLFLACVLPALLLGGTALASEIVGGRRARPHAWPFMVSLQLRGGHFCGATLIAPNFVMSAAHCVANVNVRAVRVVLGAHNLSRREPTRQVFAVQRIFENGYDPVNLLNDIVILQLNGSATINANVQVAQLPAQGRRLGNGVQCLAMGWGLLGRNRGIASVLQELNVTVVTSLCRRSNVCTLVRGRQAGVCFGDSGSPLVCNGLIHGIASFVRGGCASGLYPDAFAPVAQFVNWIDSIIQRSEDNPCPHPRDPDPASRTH

Trypanosoma cruzi [9] = experiment: Antitrypanosomal activity against Trypanosoma cruzi Y trypomastigotes infected in mouse J774 cells at 10 uM after 27 days medium replaced every 48 hrs; assay type: functional, organism-based; procedure, shortened: as §2
Beta-secretase 1 = Beta-secretase 1 (Homo sapiens, UniProt P56817); experiment: Inhibition of human BACE1; procedure, shortened: as §3
[10] = Inhibition of human Proteinase A; procedure, shortened: as §3
Caspase-4 = Caspase-4 (Homo sapiens, UniProt P49662); experiment: Inhibition of human Caspase 4; procedure, shortened: as §3
Caspase-4, sequence (P49662 81-270 limits assumed): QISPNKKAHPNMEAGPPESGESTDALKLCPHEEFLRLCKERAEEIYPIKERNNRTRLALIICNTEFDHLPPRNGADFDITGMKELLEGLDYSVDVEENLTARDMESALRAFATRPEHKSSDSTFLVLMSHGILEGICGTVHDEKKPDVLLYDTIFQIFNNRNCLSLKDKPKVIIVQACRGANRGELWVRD
Caspase-4, sequence (P49662 290-377 limits assumed): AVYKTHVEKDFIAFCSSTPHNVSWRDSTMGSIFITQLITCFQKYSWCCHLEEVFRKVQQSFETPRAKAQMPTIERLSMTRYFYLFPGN

Cathepsin B = Cathepsin B (Homo sapiens, UniProt P07858); experiment: Inhibition of human Cathepsin B; procedure, shortened: as §3
Dipeptidyl peptidase 1 = Dipeptidyl peptidase 1 (Homo sapiens, UniProt P53634); experiment: Inhibition of human Cathepsin C; procedure, shortened: as §3
Dipeptidyl peptidase 1, sequence (P53634 25-134 limits assumed): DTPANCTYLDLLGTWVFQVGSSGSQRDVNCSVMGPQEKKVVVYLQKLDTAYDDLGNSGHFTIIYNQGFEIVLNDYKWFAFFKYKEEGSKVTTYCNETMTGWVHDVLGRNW
Dipeptidyl peptidase 1, sequence (P53634 231-394 limits assumed): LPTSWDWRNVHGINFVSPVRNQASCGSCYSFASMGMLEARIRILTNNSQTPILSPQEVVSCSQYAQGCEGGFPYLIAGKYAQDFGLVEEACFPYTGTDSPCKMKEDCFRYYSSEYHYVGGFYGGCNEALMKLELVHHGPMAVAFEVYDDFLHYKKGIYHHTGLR
Dipeptidyl peptidase 1, sequence (P53634 395-463 limits assumed): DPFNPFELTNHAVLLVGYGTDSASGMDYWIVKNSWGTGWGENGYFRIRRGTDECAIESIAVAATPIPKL

Pro-cathepsin H = target: T2, Pro-cathepsin H (Homo sapiens, UniProt P09668); experiment: Inhibition of human Cathepsin H; procedure, shortened: as §3
T2 sequence (P09668 whole entry): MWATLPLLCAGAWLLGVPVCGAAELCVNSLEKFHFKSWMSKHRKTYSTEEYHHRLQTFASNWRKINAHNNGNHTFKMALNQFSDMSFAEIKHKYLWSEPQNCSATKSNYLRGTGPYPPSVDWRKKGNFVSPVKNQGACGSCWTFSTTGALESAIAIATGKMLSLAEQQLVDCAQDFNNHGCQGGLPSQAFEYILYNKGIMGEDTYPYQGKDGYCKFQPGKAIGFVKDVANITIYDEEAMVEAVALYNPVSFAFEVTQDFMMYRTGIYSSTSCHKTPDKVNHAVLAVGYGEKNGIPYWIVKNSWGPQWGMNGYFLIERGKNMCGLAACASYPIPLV

Cathepsin K = target: T3, Cathepsin K (Homo sapiens, UniProt P43235); experiment: Inhibition of human Cathepsin K/O2; procedure, shortened: as §3
T3 sequence (P43235 whole entry): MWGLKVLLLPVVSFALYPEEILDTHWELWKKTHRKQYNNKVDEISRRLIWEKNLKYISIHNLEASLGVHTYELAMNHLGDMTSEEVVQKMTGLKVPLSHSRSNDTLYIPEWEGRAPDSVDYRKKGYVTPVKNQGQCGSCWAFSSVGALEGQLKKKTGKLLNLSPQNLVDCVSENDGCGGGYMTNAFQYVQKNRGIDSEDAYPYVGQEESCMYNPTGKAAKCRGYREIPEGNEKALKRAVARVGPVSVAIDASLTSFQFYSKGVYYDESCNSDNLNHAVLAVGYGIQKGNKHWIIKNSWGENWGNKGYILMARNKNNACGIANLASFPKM

Cathepsin S = Cathepsin S (Homo sapiens, UniProt P25774); experiment: Inhibition of human Cathepsin S; procedure, shortened: as §3
Cathepsin S, sequence (P25774 whole entry): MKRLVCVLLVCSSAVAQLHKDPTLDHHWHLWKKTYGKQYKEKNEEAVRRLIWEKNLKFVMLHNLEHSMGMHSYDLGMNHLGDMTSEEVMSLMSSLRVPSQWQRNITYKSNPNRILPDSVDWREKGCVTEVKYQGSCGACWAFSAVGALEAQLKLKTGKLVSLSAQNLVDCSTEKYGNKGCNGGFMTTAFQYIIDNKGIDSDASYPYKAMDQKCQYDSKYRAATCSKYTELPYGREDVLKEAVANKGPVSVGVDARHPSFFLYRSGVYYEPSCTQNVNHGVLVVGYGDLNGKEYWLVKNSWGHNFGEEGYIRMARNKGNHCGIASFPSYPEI

Cathepsin L2 = target: T4, Cathepsin L2 (Homo sapiens, UniProt O60911); experiment: Inhibition of human Cathepsin V; procedure, shortened: as §3
T4 sequence (O60911 whole entry): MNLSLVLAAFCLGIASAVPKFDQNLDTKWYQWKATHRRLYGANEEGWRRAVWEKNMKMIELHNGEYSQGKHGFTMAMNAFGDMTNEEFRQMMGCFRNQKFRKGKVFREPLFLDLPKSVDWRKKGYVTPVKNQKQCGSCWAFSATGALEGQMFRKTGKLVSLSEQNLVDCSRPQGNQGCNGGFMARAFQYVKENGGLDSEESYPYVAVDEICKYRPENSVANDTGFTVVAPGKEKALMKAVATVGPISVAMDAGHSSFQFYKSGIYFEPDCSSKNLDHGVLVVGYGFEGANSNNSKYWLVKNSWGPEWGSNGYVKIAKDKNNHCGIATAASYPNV

Papain = target: T5, Papain (Carica papaya, UniProt P00784); experiment: Inhibition of papaya papain; procedure, shortened: as §3
T5 sequence (P00784 whole entry): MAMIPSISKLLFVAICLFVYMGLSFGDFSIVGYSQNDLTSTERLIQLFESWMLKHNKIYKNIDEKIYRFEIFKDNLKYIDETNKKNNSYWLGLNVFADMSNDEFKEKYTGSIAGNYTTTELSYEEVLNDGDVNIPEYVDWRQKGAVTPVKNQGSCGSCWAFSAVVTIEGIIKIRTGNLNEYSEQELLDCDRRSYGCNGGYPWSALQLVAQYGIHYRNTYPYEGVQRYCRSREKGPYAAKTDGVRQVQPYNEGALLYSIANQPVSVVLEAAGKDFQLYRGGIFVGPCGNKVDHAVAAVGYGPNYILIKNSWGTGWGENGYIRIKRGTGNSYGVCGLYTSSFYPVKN

Cathepsin Z = Cathepsin Z (Homo sapiens, UniProt Q9UBR2); experiment: Inhibition of human Cathepsin X/Z; procedure, shortened: as §3
Cathepsin Z, sequence (Q9UBR2 whole entry): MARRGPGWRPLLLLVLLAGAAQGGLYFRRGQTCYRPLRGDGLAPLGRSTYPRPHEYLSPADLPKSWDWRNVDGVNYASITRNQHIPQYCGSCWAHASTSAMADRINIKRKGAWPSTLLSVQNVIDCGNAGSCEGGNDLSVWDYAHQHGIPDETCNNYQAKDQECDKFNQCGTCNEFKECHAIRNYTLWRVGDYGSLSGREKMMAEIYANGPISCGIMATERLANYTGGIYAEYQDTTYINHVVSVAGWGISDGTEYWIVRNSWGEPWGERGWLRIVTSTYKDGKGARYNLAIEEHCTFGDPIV

[11] = target: Matrix metalloproteinase-14 (Homo sapiens, UniProt P50281); experiment: Inhibition of human MMP14; procedure, shortened: as §3
[12] = target: Disintegrin and metalloproteinase domain-containing protein 17 (Homo sapiens, UniProt P78536); experiment: Inhibition of human TACE; procedure, shortened: as §3
Disintegrin and metalloproteinase domain-containing protein 17, sequence (P78536 whole entry, the tested form may be a part): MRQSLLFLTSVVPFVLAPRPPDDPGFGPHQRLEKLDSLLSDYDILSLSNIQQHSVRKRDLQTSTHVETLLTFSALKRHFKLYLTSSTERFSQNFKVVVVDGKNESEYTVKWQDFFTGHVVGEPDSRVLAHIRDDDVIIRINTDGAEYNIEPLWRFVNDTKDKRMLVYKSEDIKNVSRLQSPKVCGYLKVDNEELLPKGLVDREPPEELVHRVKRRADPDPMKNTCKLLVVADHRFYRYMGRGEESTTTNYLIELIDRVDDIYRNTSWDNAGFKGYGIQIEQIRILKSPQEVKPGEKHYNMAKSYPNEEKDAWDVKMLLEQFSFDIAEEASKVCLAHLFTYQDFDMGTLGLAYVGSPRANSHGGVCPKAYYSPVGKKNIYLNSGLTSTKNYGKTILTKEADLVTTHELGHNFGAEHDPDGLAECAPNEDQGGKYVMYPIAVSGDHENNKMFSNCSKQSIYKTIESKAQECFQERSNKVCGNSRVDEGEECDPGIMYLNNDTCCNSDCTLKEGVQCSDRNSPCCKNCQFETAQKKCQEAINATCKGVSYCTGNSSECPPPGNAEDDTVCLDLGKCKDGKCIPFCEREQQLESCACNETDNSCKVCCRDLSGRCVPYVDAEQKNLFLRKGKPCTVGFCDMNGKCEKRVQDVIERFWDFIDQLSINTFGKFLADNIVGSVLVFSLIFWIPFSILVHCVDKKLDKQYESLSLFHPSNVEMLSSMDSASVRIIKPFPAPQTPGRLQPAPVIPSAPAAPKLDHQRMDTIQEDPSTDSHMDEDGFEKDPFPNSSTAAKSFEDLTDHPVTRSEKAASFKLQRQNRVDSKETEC

Kallikrein-4 = Kallikrein-4 (Homo sapiens, UniProt Q9Y5K2); experiment: Inhibition of human Kallikrein 4; procedure, shortened: as §3
Kallikrein-4, sequence (Q9Y5K2 whole entry): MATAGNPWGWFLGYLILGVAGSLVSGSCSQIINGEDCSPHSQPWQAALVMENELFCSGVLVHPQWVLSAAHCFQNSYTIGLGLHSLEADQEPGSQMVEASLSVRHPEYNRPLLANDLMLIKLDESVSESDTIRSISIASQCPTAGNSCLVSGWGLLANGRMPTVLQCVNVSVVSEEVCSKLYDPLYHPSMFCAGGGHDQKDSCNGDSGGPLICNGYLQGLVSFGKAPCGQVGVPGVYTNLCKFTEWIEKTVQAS

Proteinase K = Proteinase K (Engyodontium album, UniProt P06873); experiment: Inhibition of human Proteinase K; set-up: species or system Parengyodontium album; procedure, shortened: as §3
Proteinase K, sequence (P06873 whole entry): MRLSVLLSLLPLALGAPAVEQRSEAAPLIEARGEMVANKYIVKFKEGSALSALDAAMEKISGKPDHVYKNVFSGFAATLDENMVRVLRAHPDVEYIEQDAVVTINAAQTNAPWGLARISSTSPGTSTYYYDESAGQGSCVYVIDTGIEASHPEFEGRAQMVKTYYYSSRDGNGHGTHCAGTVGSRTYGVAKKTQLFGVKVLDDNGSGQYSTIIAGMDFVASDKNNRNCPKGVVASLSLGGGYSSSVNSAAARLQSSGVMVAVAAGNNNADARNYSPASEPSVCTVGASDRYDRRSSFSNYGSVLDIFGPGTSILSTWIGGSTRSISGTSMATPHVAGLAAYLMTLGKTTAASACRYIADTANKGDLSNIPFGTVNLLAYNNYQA

Mus musculus = species on record: Mus musculus; experiment: Toxicity in mouse; assay type: organism-based; settings: in vivo
Rattus norvegicus = species on record: Rattus norvegicus; experiment: Toxicity in rat; assay type: organism-based; settings: in vivo
Canis familiaris = species on record: Canis familiaris; experiment: Toxicity in dog; assay type: organism-based, Canis lupus familiaris; settings: in vivo
Caspase-1 = Caspase-1 (Homo sapiens, UniProt P29466); experiment: Inhibition of human Caspase 1; procedure, shortened: as §3
Caspase-1, sequence (P29466 120-297 limits assumed): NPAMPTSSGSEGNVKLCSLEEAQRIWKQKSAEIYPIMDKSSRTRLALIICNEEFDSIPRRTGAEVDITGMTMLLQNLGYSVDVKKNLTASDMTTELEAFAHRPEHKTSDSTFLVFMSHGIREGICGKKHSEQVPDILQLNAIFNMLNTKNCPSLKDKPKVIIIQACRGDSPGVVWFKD
Caspase-1, sequence (P29466 317-404 limits assumed): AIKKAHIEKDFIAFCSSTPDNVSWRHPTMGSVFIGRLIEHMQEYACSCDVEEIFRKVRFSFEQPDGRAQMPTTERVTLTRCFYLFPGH

[13] = Inhibition of human CCC1s; procedure, shortened: as §3
Cruzipain [14] = target: T1, Cruzipain; experiment: Competitive inhibition of recombinant Trypanosoma cruzi cruzain by Lineweaver-Burke plot analysis
Caspase-5 = Caspase-5 (Homo sapiens, UniProt P51878); experiment: Inhibition of human Caspase 5; procedure, shortened: as §3
Caspase-5, sequence (P51878 137-327 limits assumed): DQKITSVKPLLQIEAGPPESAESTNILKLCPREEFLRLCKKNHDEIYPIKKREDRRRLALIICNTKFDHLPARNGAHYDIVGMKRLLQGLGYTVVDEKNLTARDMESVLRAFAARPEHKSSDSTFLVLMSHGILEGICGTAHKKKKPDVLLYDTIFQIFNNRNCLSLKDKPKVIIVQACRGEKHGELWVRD
Caspase-5, sequence (P51878 347-434 limits assumed): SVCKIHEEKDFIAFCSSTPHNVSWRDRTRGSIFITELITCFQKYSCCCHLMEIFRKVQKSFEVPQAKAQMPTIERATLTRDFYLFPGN

Caspase-6 = Caspase-6 (Homo sapiens, UniProt P55212); experiment: Inhibition of human Caspase 6; procedure, shortened: as §3
Caspase-14 = Caspase-14 (Homo sapiens, UniProt P31944); experiment: Inhibition of human Caspase 14; procedure, shortened: as §3
[15] = target: Tissue-type plasminogen activator (Homo sapiens, UniProt P00750); experiment: Inhibition of human tPA; procedure, shortened: as §3

SMILES: N#Cc1nc(Nc2cccc(Br)c2)nc(NC2CCCC2)n1
- Activity (J774 [1]): Toxic
- IC50 (Cruzipain [2]): 100 nM
- IC50 (Cruzipain [3]): 2 nM
- IC50 [4]: 6 nM
- IC50 [5]: > 100000 nM
- Activity (Trypanosoma cruzi [6]): inactive
- Activity (J774 [7]): Toxic

SMILES: N#Cc1nc(Nc2cc(F)cc(F)c2)c2ncn(CC(F)F)c2n1
- IC50 (Procathepsin L): 7940 nM
- IC50 (Cathepsin G): 148000 nM
- pIC50 [8]: 4.19
- IC50 (Neutrophil elastase): 85100 nM
- IC50 (Cruzipain [2]): 13 nM

SMILES: CCn1cnc2c(Nc3cc(F)cc(F)c3)nc(C#N)nc21
- Activity (Trypanosoma cruzi [9]): inactive
- IC50 (Beta-secretase 1): 63100 nM
- pIC50 [10]: 4.19
- IC50 (Caspase-4): 33100 nM
- IC50 (Cathepsin B): 10700 nM
- IC50 (Dipeptidyl peptidase 1): 34.7 nM
- IC50 (Pro-cathepsin H): 126 nM
- IC50 (Cathepsin K): 23.4 nM
- IC50 (Procathepsin L): 117 nM
- IC50 (Cathepsin S): 15.8 nM
- IC50 (Cathepsin L2): 240 nM
- IC50 (Papain): 44.7 nM
- IC50 (Cathepsin Z): 933 nM
- IC50 [11]: 72400 nM
- IC50 [12]: 74100 nM
- IC50 (Kallikrein-4): 14500 nM
- IC50 (Proteinase K): 74100 nM
- Activity (Mus musculus): Non-toxic
- Activity (Rattus norvegicus): Non-toxic
- Activity (Canis familiaris): Non-toxic
- IC50 (Cruzipain [2]): 10 nM
- IC50 (Cruzipain [3]): 0.2 nM
- IC50 [4]: < 6 nM
- IC50 [5]: 6000 nM

SMILES: CCNc1nc(C#N)nc2c1ncn2-c1cc(F)cc(F)c1
- IC50 (Caspase-1): 70800 nM
- IC50 (Dipeptidyl peptidase 1): 589 nM
- IC50 (Pro-cathepsin H): 646 nM
- IC50 (Cathepsin K): 50.1 nM
- IC50 (Procathepsin L): 562 nM
- IC50 (Cathepsin S): 105 nM
- IC50 (Cathepsin L2): 70800 nM
- IC50 (Papain): 33.1 nM
- IC50 (Cathepsin Z): 316 nM
- IC50 [11]: 135000 nM
- pIC50 [13]: 4.3
- IC50 (Kallikrein-4): 178000 nM
- Activity (Mus musculus): Non-toxic
- Activity (Rattus norvegicus): Non-toxic
- Activity (Canis familiaris): Non-toxic
- IC50 (Cruzipain [2]): 251 nM

SMILES: N#Cc1nc(N)nc(N(c2ccccc2)c2ccccc2)n1
- IC50 (Cruzipain [3]): 70 nM
- Ki (Cruzipain [14]): 180 nM
- IC50 [4]: > 10000 nM
- IC50 [5]: > 1000 nM

SMILES: N#Cc1nc(Nc2cc(F)cc(F)c2)nc(NC2CCCC2)n1
- Activity (J774 [1]): Toxic
- IC50 (Caspase-4): 8130 nM
- IC50 (Caspase-5): 13500 nM
- IC50 (Caspase-6): 3550 nM
- IC50 (Caspase-14): 9120 nM
- IC50 (Cathepsin B): 10000 nM
- IC50 (Pro-cathepsin H): 16200 nM
- IC50 (Cathepsin K): 20.4 nM
- IC50 (Procathepsin L): 204 nM
- IC50 (Cathepsin S): 5620 nM
- IC50 (Cathepsin L2): 182 nM
- IC50 (Papain): 389 nM
- IC50 (Cathepsin Z): 3160 nM
- IC50 [15]: 1290 nM
- Activity (Mus musculus): Non-toxic
- Activity (Rattus norvegicus): Non-toxic
- Activity (Canis familiaris): Non-toxic
- IC50 (Cruzipain [2]): 63 nM
- IC50 (Cruzipain [3]): 4 nM
- IC50 [4]: 5 nM
- IC50 [5]: 4000 nM
- Activity (Trypanosoma cruzi [6]): inactive
- Activity (J774 [7]): Toxic
